The results in this text go back to PubChem BioAssay.

Structures are written as SMILES. Calls of active or inactive are those of the source.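 Rule for the calls, unless noted: active = GFP response above 150% of the DMSO level; inconclusive = fewer than 70 events counted for a yeast strain; inactive = the rest.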

The nature of test [1]: RPL19A-GFP modulators, yeast TOR pathway, confirmation, cell-based, S. cerevisiae, flow cytometry, cherry picks, mother/daughter gates (AID 2270;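 active = GFP response below 50% of the DMSO control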). The following applies: S. cerevisiae RPL19A-GFP strain, 3 h, at 10 µM, stronger effect = lower value, 100 = same GFP as DMSO wells. Background: Flow cytometry measures light scatter and fluorescence of single cells or particles in a stream.

Test [2] in a line: LAP4-GFP expression modulators in yeast, confirmation, cell-based, cherry picks, flow cytometry, mother/daughter gates (AID 2271;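 active = GFP response above 150% of the DMSO control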;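 note: ratio of sample to DMSO plate mean so 100% equals DMSO level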). The following applies: S. cerevisiae LAP4-GFP strain, 3 h, at 10 µM, stronger effect = higher value, 100 means same as DMSO control. A digest of the protocol: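 System: Alexa 633-stained baker's yeast GFP-fusion strain / Medium: synthetic complete (SC) yeast growth medium / Doses: compound at 10 µM, single point / Times: 3 h treatment at 30 °C with rotation / Detection: HT flow cytometry, GFP fluorescence channel / Benchmarks: DMSO-only negative wells, rapamycin 400 ng/mL positive wells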

Test [3] can be described thus: modulators of MEP2-GFP levels in yeast, confirmation, S. cerevisiae, flow cytometry GFP, cherry picks (AID 2272;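 active = GFP response above 150% of the DMSO control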;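 note: ratio of well signal to plate DMSO mean so 100% equals DMSO level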). The following applies: S. cerevisiae MEP2-GFP strain, 3 h, at 10 µM, stronger effect = higher value.
Test [4] in a line: AGP1-GFP expression modulators, hit retest, confirmation, cell-based, flow cytometry, S. cerevisiae, cherry picks (AID 2273).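 Note: median GFP channel fluorescence over the whole cell population gate.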 To be noted: S. cerevisiae AGP1-GFP strain, 3 h, at 10 µM.
A short description of test [5]: modulators of CIT2-GFP expression in yeast, confirmation, S. cerevisiae, GFP fusion, cherry picks, mother/daughter gates (AID 2274). The following applies: S. cerevisiae CIT2-GFP strain, flow cytometry, 3 h, at 10 µM, stronger effect = higher value.
Setting [6] is: measured here: daughter cell gate.
Where [7] appears, read: measured here: mother cell gate.
Where [8] appears, read: measured here: daughter cell gate response.
Where [9] appears, read: measured here: mother cell gate response.

Regarding `N#C/C(=C\c1c(N2CCN(c3ccccc3)CC2)nc2ccccn2c1=O)C(N)=O`, the GFP response vs DMSO in test [1] was 104% (inactive); in test [1] (setting [6]) it was 99.1%; in test [1] (setting [7]), 99.3%; in test [3] it was 105% (inactive). The figures for the GFP response relative to DMSO in test [2], in test [2] (setting [8]) and in test [2] (setting [9]) were 97% (inactive), 97.5% and 98.4%, respectively. Further, the GFP response, % of DMSO in test [4] was 106% (inactive); in test [5], 98.8% (inactive); in test [5] (setting [6]), 99.2%; in test [5] (setting [7]), 88.2%.

As for `O=C1c2cccc3c([N+](=O)[O-])ccc(c23)C(=O)N1O`, the GFP response vs DMSO in test [1] was 131% (inactive); in test [1] (setting [6]), 136%; in test [1] (setting [7]) it was 124%; in test [3], 404% (active). Besides, the GFP response relative to DMSO was 249% (active) in test [2], 250% in test [2] (setting [8]) and 251% in test [2] (setting [9]). The GFP response, % of DMSO in test [4] was 132% (inactive); in test [5], 256% (active); in test [5] (setting [6]), 247%; in test [5] (setting [7]), 223%.

Turning to `COc1ccc(CCN2C(=O)c3cccc4cccc(c34)C2=O)cc1OC`, the GFP response vs DMSO in test [1] is 104% (inactive); in test [1] (setting [6]) it was 100%; in test [1] (setting [7]), 104%; in test [3], 101% (inactive). Further, the GFP response relative to DMSO in test [2] is 95.7% (inactive); in test [2] (setting [8]), 99.1%; in test [2] (setting [9]), 97.3%. The GFP response, % of DMSO in test [4] was 105% (inactive); in test [5], 100% (inactive); in test [5] (setting [6]), 101%; in test [5] (setting [7]), 96.8%.

Turning to `O=C(O)Cc1csc(-c2cccc(Oc3ccccc3)c2)n1`, the GFP response vs DMSO in test [1] was 100% (inactive); in test [1] (setting [6]) it was 97.8%; in test [1] (setting [7]), 101%; in test [3] it was 100% (inactive). Besides, the GFP response relative to DMSO in test [2] was 105% (inactive); in test [2] (setting [8]) it was 98.7%; in test [2] (setting [9]), 106%. In addition, the GFP response, % of DMSO was 95.4% (inactive) in test [4], 93.9% (inactive) in test [5], 93.2% in test [5] (setting [6]) and 93.4% in test [5] (setting [7]).

With `CNC(=O)/C(C#N)=C/c1c(N(Cc2ccccc2)Cc2ccccc2)nc2c(C)cccn2c1=O`, the GFP response vs DMSO in test [1] is 97.2% (inactive); in test [1] (setting [6]) it was 98.1%; in test [1] (setting [7]) it was 97.8%; in test [3], 112% (inactive). In addition, the GFP response relative to DMSO in test [2] was 94.4% (inactive); in test [2] (setting [8]), 95.9%; in test [2] (setting [9]), 93.1%. In addition, the GFP response, % of DMSO in test [4] is 103% (inactive); in test [5] it was 106% (inactive); in test [5] (setting [6]) it was 108%; in test [5] (setting [7]), 104%.

Take `O=C(/C=C/c1c(F)cccc1Cl)c1ccc(F)cc1`: the GFP response vs DMSO is 104% (inactive) in test [1], 104% in test [1] (setting [6]), 101% in test [1] (setting [7]) and 157% (inactive) in test [3]. Besides, the results for the GFP response relative to DMSO in test [2], in test [2] (setting [8]) and in test [2] (setting [9]) were 118% (inactive), 120% and 120%, respectively. For the same compound, the GFP response, % of DMSO in test [4] is 104% (inactive); in test [5] it was 126% (inactive); in test [5] (setting [6]) it was 129%; in test [5] (setting [7]) it was 120%.

Take `COc1ccc(S(=O)(=O)N2CCC(O)(c3ccc(Cl)cc3)CC2)cc1`: the GFP response vs DMSO in test [1] was 101% (inactive); in test [1] (setting [6]) it was 99.6%; in test [1] (setting [7]) it was 101%; in test [3] it was 105% (inactive). Besides, the values for the GFP response relative to DMSO in test [2], in test [2] (setting [8]) and in test [2] (setting [9]) were 97.9% (inactive), 97.6% and 97.2%, respectively. In addition, the GFP response, % of DMSO is 91.9% (inactive) in test [4], 107% (inactive) in test [5], 106% in test [5] (setting [6]) and 104% in test [5] (setting [7]).

As for `O=C(Nc1ccccc1O)c1ccc(Cl)cc1`, the GFP response vs DMSO in test [1] is 96.8% (inactive); in test [1] (setting [6]), 95.6%; in test [1] (setting [7]) it was 96.6%; in test [3], 102% (inactive). Moreover, the GFP response relative to DMSO in test [2] is 98.7% (inactive); in test [2] (setting [8]), 100%; in test [2] (setting [9]), 100%. The GFP response, % of DMSO was 97.8% (inactive) in test [4], 100% (inactive) in test [5], 99.7% in test [5] (setting [6]) and 98.7% in test [5] (setting [7]).

In the case of `CCN(CC)Cc1c(O)ccc2c(C)c(CC(=O)OC)c(=O)oc12`, the GFP response vs DMSO in test [1] is 103% (inactive); in test [1] (setting [6]), 101%; in test [1] (setting [7]), 100%; in test [3], 103% (inactive). Further, the GFP response relative to DMSO is 101% (inactive) in test [2], 97.5% in test [2] (setting [8]) and 102% in test [2] (setting [9]). Also, the GFP response, % of DMSO in test [4] is 106% (inactive); in test [5], 100% (inactive); in test [5] (setting [6]) it was 99.2%; in test [5] (setting [7]) it was 95.6%.

In the case of `Cc1ccccc1Sc1ncnc2onc(C)c12`, the GFP response vs DMSO in test [1] is 98.5% (inactive); in test [1] (setting [6]), 99%; in test [1] (setting [7]) it was 96.9%; in test [3] it was 106% (inactive). Besides, the GFP response relative to DMSO in test [2] is 97.7% (inactive); in test [2] (setting [8]) it was 96%; in test [2] (setting [9]), 97.4%. Besides, the GFP response, % of DMSO in test [4] was 104% (inactive); in test [5], 98.6% (inactive); in test [5] (setting [6]) it was 101%; in test [5] (setting [7]) it was 98.2%.

Turning to `COc1ccc(N2C(=O)CC(Sc3ncn[nH]3)C2=O)c(OC)c1` (centres undefined), the GFP response vs DMSO was 107% (inactive) in test [1], 112% in test [1] (setting [6]), 102% in test [1] (setting [7]) and 110% (inactive) in test [3]. In addition, the GFP response relative to DMSO in test [2] was 172% (active); in test [2] (setting [8]), 161%; in test [2] (setting [9]), 167%. Also, the GFP response, % of DMSO was 102% (inactive) in test [4], 109% (inactive) in test [5], 115% in test [5] (setting [6]) and 101% in test [5] (setting [7]).

In the case of `COc1cccc(C(=O)/C=C/c2ccc(SC)cc2)c1`, the GFP response vs DMSO is 98.6% (inactive) in test [1], 98.1% in test [1] (setting [6]), 98.5% in test [1] (setting [7]) and 100% (inactive) in test [3]. The results for the GFP response relative to DMSO in test [2], in test [2] (setting [8]) and in test [2] (setting [9]) were 103% (inactive), 104% and 103%, respectively. Also, the GFP response, % of DMSO in test [4] was 101% (inactive); in test [5] it was 99.7% (inactive); in test [5] (setting [6]), 99.1%; in test [5] (setting [7]), 99.7%.

As for `Cc1ccc(NS(=O)(=O)c2ccc(CCC(=O)N3CCOCC3)cc2)cc1`, the GFP response vs DMSO in test [1] was 94.6% (inactive); in test [1] (setting [6]), 94.6%; in test [1] (setting [7]) it was 94.9%; in test [3] it was 96.2% (inactive). Moreover, the GFP response relative to DMSO in test [2] is 95.4% (inactive); in test [2] (setting [8]), 96%; in test [2] (setting [9]), 95.1%. Besides, the GFP response, % of DMSO in test [4] is 102% (inactive); in test [5], 101% (inactive); in test [5] (setting [6]) it was 103%; in test [5] (setting [7]), 101%.

Regarding `O=C(N/N=C/c1c(Cl)cccc1Cl)c1ccc(F)cc1`, the GFP response vs DMSO in test [1] was 95% (inactive); in test [1] (setting [6]), 96.1%; in test [1] (setting [7]), 95.7%; in test [3], 96.8% (inactive). Also, the GFP response relative to DMSO in test [2] is 105% (inactive); in test [2] (setting [8]), 102%; in test [2] (setting [9]), 105%. Further, the GFP response, % of DMSO in test [4] was 97.1% (inactive); in test [5], 103% (inactive); in test [5] (setting [6]), 103%; in test [5] (setting [7]), 102%.
